Reference: ChEMBL document CHEMBL4513216, “Probing the Open Global Health Chemical Diversity Library for Multistage-Active Starting Points for Next-Generation Antimalarials” (ACS Infect Dis, 2020)

Assay: Toxicity liver stage against HepG2, at 10uM
Type: cell-based
Design: test concentration 10 uM, cell line HepG2-A16-CD81EGFP
Conditions: human, HepG2-A16-CD81EGFP cells; read-out: INHIBITION
How it was run: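 Uninfected HepG2-A16-CD81EGFP cells, 3 × 10^3 per well, 1536-well, plated on prespotted compound at 10 μM final, parasite-free screening media added to match infected plates; puromycin 10 μM positive, DMSO 0.5% negative; run in parallel with 48 h PbLuc assay at 37 °C, 5% CO2; viability by CellTiter-Glo luminescence, normalized to controls.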

Structure (SMILES)	cytotoxicity at 10 µM
Fc1ccccc1Sc1ccccc1CNC1=NCCN1	12.5%
CC1CCN(C[C@H]2CN3CC[C@H]2C[C@@H]3CNC(=O)Nc2ccsc2)CC1	2.95%
COC(=O)c1ccc(C2SC(C)=Nc3c2c(=O)[nH]n3C2CCCC2)cc1 (configuration not stated)	6.84%
CC(C)C1SCC(=O)Nc2c1cnn2-c1ccc(Cl)cc1 (configuration not stated)	47%
CN(C)c1ccc2c(c1)CN(C(=O)c1c[nH]cn1)C2c1cnco1 (configuration not stated)	-0.234%
CC(C)Nc1nc2c(c(NC3CC3)n1)CN(C(=O)c1ccsc1)CC2	-27.2%
Cn1nc(CN2CCCCC2)c2c1CN(C(=O)Nc1cccc(F)c1)C2	5.68%
CCS(=O)(=O)N1CCc2ncnc(OC)c2CC1	6.93%
O=C(c1cc[nH]n1)N1CC[C@@H]2CN(Cc3cccnc3)S(=O)(=O)[C@@H]2CC1	12.7%
OCCCNc1nc(O)c2c(n1)-c1ccccc1CC21CCCCC1	11.1%
Cc1[nH]/c(=N\C(=O)c2csc(NC3CC3)n2)sc1C	37.4%
CC(=O)Nc1ncc(S(=O)(=O)Nc2ccc(C)cc2)s1	8.6%
CCc1noc(C2CCCCN2C(=O)c2cc(C)oc2C)n1 (configuration not stated)	8.57%
Cc1ccnn1CCCNC(=O)C1CCN(S(C)(=O)=O)CC1	3.63%
CCN(CC)C(=O)CN1CCC2(C=Cc3cc(Cl)c(C)cc3O2)CC1	-3.02%
Cc1cc(C)nc(N2CCC(c3ccnc(N(C)C)n3)CC2)n1	21.1%
CN(C)c1nccc(C2CCN(c3ncccn3)CC2)n1	0.59%
c1cc(CNc2ncc(-c3cnccn3)c(C3CC3)n2)ccn1	24%
CCn1ccc(-c2cc(NCCCOc3cccc(C)c3)nc(C)n2)n1	-5.65%
O=C(NC1CC1)C1(Cc2ccccc2-c2ccncc2)CCOCC1	-3.83%
CCCN(C(=O)c1cccnc1)c1nc2c(s1)CCc1c-2cnn1C	5.05%
CCc1ccc(C(=O)N2CC[C@H](Oc3cccnc3C)[C@@H](O)CC2)cc1	8.24%

Structure (SMILES)	cytotoxicity at 10 µM
Cc1ncsc1-c1nnc(C2CCN(Cc3ccc(Cl)cc3)CC2)o1	-4.41%
Cc1ccc(Nc2nccc(C3CCCN(CC(=O)N(C)C)C3)n2)nc1 (configuration not stated)	-2.09%
c1nc2c(c(NC3CCc4ncnn4C3)n1)CCC2 (configuration not stated)	-40.7%
CC(C)(C)CN(CCC#N)C(=O)c1cccc(CC#N)c1	7.05%
CC(c1nc(-c2ccccc2)no1)N1CCc2c(ncn2C2CC2)C1 (configuration not stated)	7.12%
CN(CCc1ccncc1)CCc1nccs1	1.8%
COCC1CCN(c2ccnc3ccsc23)C1 (configuration not stated)	6.24%
CC(C)(C)n1ncc(NCC(O)c2ccccc2)c(Cl)c1=O (configuration not stated)	46.6%
N#Cc1cccn(CCOc2ccc(Cl)cc2)c1=O	18.6%
CC(C)Cn1ncc(C(=O)NS(=O)(=O)c2ccccc2)c1C1CC1	2.35%
CSCc1cc(F)ccc1CNC(=O)N1CCCC(CO)C1 (configuration not stated)	10.3%
COc1cc(C)sc1C(=O)NCCC(=O)N(C)c1ccccc1	-1.41%
CC(NC(=O)COc1cccc[n+]1[O-])C1CC1 (configuration not stated)	-6.66%
CC(C)(C)C(=O)Cn1nc(C2CC2)cc(C(F)(F)F)c1=O	-8.06%
CN(c1ccc(CNC(=O)c2c[nH]c(=O)c(Cl)c2)cc1)C1CCCCC1	88.9%
CC(C)(C)SCC(=O)NCCc1csc(N2CCCC2)n1	8.74%
COCc1noc(C2(c3ccc(F)cc3)CCC2)n1	5.93%
Cc1cc(C(=O)NCc2ccccc2CN(C)Cc2ccco2)on1	3.57%
Cc1ccc(CC(=O)NC(C)C(=O)N2CCS(=O)(=O)CC2)s1 (configuration not stated)	11.2%
Cn1cc(-c2csc(N3CCCCCC3)n2)cn1	4.22%
CC(C)(C)c1nc(CNC2CCCN(c3cccnn3)C2)no1 (configuration not stated)	4.93%
Cc1nc(C)c(C)c(N2CCC(NCCOc3ccccc3)CC2)n1	-1.45%

Structure (SMILES)	cytotoxicity at 10 µM
O=C(c1[nH]nc(C2CC2)c1Cl)N1CCN(S(=O)(=O)c2ccccc2)CC1	16%
Cc1cnn(CC2CCCN2c2ncnc3ccccc23)c1 (configuration not stated)	46.8%
NC(=O)CCSc1ccccc1NCc1ccc(Cl)s1	7.74%
CC(C)(C)c1nc(CNc2ccccc2SCCC(N)=O)cs1	23.5%
CN(Cc1cnccn1)S(=O)(=O)c1ccc(C(F)(F)F)nc1	-9.77%
CN(C)S(=O)(=O)c1ccc(CNc2ccc(Cl)cn2)cc1	7.25%
CCCN(CCc1ccccn1)C(=O)Cn1cc(C)cn1	-9.22%
Cc1cc(C2CCCN(CC(=O)Nc3nc4c(s3)CCC4)C2)n[nH]1 (configuration not stated)	-44.2%
O=C(NC1CCN(CC2CC2)C1)c1ccc(N2CCC(O)CC2)cc1 (configuration not stated)	-11.8%
Cc1ccc(CN2C[C@H](NC(=O)c3nccn3C)[C@H]3OCCC[C@H]32)o1	-85%
O=C(NCC1CC1)c1cc2c(s1)CCN2c1ncccn1	-101%
CCOCC1CN(C(=O)c2ccco2)Cc2cnn(CC)c21 (configuration not stated)	-69%
CC(C)CC(=O)N1CC(=O)c2sc(Nc3ccc(C#N)cc3)nc2C1	-0.279%
CNc1cc(C)nc(NC2CCCN(C3Cc4ccccc4C3)C2)n1 (configuration not stated)	0.403%
CSCC[C@@H](CO)Nc1ccc(-c2nc(-c3ccccc3F)no2)cn1	9.74%
c1ccc(OCc2noc(CN3CCC(N4CCSCC4)CC3)n2)cc1	-6.95%
NC1CCCCN(Cc2cc(-c3ccccc3OC(F)(F)F)no2)C1 (configuration not stated)	-4.52%
CC(=O)N1CCc2c(nc(N(C)C)nc2NC(C)Cc2cccs2)C1 (configuration not stated)	-42.9%
Fc1cc(Oc2ccc(C(F)(F)F)cn2)cc(F)c1CN1CCCC1	24%
O=C1N(CC2CC2)CCCC1(O)CN1CCc2[nH]ncc2C1 (configuration not stated)	-2.2%
C[C@H](c1ccc(F)cc1)n1c(C2CCN(C)CC2)n[nH]c1=O	9.93%
CCN1CCCC(CN(C)c2nccc(-c3ccc(C)nc3C)n2)C1 (configuration not stated)	-13.5%

Structure (SMILES)	cytotoxicity at 10 µM
CC(C)[C@H]1CN(c2ccncc2)C[C@@H]1NS(=O)(=O)N(C)C	4.56%
CC(C)c1cc(NC2CCCN(C(=O)c3cccs3)C2)ncn1 (configuration not stated)	-7.55%
COC[C@]1(O)CCN(C(=O)c2ccc(CN(C)C)o2)CC1(C)C	4.35%
CN(Cc1cccc(OCCO)c1)Cc1cccc2ncccc12	26%
CSc1nccc(N2CCC(NCc3ccc4nsnc4c3)CC2)n1	28.3%
Cc1nc(CN(C)C)cc(N2CCCC(COc3ccc(F)cc3)C2)n1 (configuration not stated)	-7.4%
Cc1nc(C)c(C(=O)N2C[C@@H](C(=O)O)[C@H](C3CC3)C2)s1	7.53%
CCNC(=O)[C@@H]1C[C@@H](N)CN1Cc1ccc(Sc2ccc(C)cc2)o1	-53.4%
COc1cc(N(C)Cc2cccc(-n3cccn3)c2)nc(N)n1	49.1%
Cc1[nH]c2c(C)ccc(C)c2c1CC(=O)NCC(O)c1cccnc1 (configuration not stated)	-2.11%
CCCN(CC)C(=O)c1cc(Cn2c(C)nc3ccccc32)[nH]n1	36.7%
CC1(C)CN(C(=O)c2ncc(F)cc2F)CCC1(O)CN1CCOCC1 (configuration not stated)	-8.37%
CCNc1ccnc(N2Cc3cnn(Cc4ccc(F)cc4)c3C2)n1	10%
O=C(c1cc(-c2cn[nH]c2)nc2cc(F)ccc12)N1CCS(=O)(=O)CC1	0.141%
Cc1nc(-c2cn(CCN)nn2)n(-c2ccc(C(F)(F)F)cc2)n1	-1.77%
Cc1c[nH]c(CN2CCOC(c3ccc(Cl)cc3)C2)c(C)c1=O (configuration not stated)	13.4%
Cc1ccc(Cl)cc1C(=O)N1CCC2(CC1)c1ccccc1[C@@H](N)[C@@H]2O	-13.8%
O=C1CC[C@H]2CN(Cc3ccc(Cl)s3)CC[C@H]2N1CCc1c[nH]cn1	38.5%
Cc1cc(C)c2nc(CN3CCCC(c4cc[nH]n4)C3)cc(O)c2c1 (configuration not stated)	-3.97%
CCn1ccnc1CN1CCCC(CO)(Cc2cccc(Cl)c2)C1 (configuration not stated)	-0.0444%
COc1ccccc1N1CCN(C(=O)c2ccnc(N(C)C)c2)CC1	84.2%
COc1cc(C(=O)Nc2nc(C)no2)cc(Cl)c1OC	-4.29%

Structure (SMILES)	cytotoxicity at 10 µM
CC(C)c1n[nH]c(C(=O)Nc2ccncc2)c1Br	12.6%
Cc1cccc(NC2CCN(C(=O)Nc3cccc4[nH]ccc34)CC2)n1	-6.85%
c1cncc(-c2ccc3c(c2)C2(CC3)CCN(c3nncs3)CC2)c1	13.1%
Cn1cnc(S(=O)(=O)N2C[C@H]3CN(Cc4ccccn4)C[C@H]3C2)c1	4.26%
CN(C)C(=O)[C@@]12CCO[C@@H]1CCN(Cc1ccc3c(c1)OCO3)C2	0.863%
CC(C)N1CCOCC2(CCCN(C(=O)c3cncn3C)C2)C1 (configuration not stated)	-1.09%
CC(C)NC(=O)N1CCN(CC2CC2)CC2(CC(=O)N(C)C2)C1 (configuration not stated)	-1.34%
CCOC(=O)[C@]12CCCN(Cc3nccs3)C[C@H]1CN(C(C)C)C2	-8.81%
Cc1cnc(N2CCCC3(CCCN3CC(=O)N(C)C)C2)nc1 (configuration not stated)	-0.634%
COCCN1CC2(CCOCC2)c2cc(NC(=O)C3CC=CC3)ccc21	-109%
O=C1CC2(CCCCN2C(=O)c2ccco2)CN1c1cccnc1 (configuration not stated)	-1.69%
COCCN1CCO[C@H]2CN(C(=O)c3cccs3)C[C@H]21	2.1%
O=C1CC2(CCN(Cc3ccco3)C2)CN1c1ccc2c(c1)OCO2 (configuration not stated)	-75.9%
Cc1ccc(CN2Cc3nnn(C)c3C(COCc3ccccc3)C2)s1 (configuration not stated)	1.58%
Cc1cccc(CN2C[C@@H]3OCCN(c4ccnc(N(C)C)n4)[C@@H]3C2)c1	-94.9%
COc1cccc(-c2ncc(CN3C[C@H]4CC[C@@H](C3)N(C)C4=O)s2)c1	6.74%
CCOCCN1CCN(C=C2NN=C(c3occc3C)O2)CC1CC (configuration not stated)	-50.3%
Cc1[nH]n(C)c2nc(=O)cc(C(F)(F)C(F)(F)F)c1-2	-2.22%
NC1CCC(Nc2nccc(CCC(F)(F)F)n2)CC1 (configuration not stated)	-15%
